Results from ChEMBL document CHEMBL5329156, “Discovery and development of novel substituted monohydrazides as potent antifungal agents” (RSC Med Chem, 2023).
Converted amounts (≈) assume the structure as drawn.

How the values were obtained:
[1] = test system: Candida albicans; assay: Antifungal activity against Candida albicans ATCC 10231 assessed as fungal growth inhibition by double dilution method; type: functional
Outline: (§1)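 Broth microdilution after CLSI M27-A3/M38-A2 with minor changes. Single colony grown overnight in YPD at 35 °C, 200 rpm. Compound final range 0.06-31.3 µg/mL; incubated 48 h at 35 °C.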

[2] = test system: Candida albicans; assay: Antifungal activity against Candida albicans ATCC 64124 assessed as fungal growth inhibition by double dilution method; type: functional
Outline: (§2)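 Broth microdilution after CLSI M27-A3/M38-A2 with minor modifications. A single colony was grown overnight in YPD at 35 °C with shaking at 200 rpm. Cells were mixed 1:1 with compound (final 0.06-31.3 µg/mL, from DMSO stocks) and incubated 48 h at 35 °C.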

[3] = test system: Candida albicans; assay: Antifungal activity against itraconazole/fluconazole susceptible Candida albicans ATCC MYA-2876 assessed as fungal growth inhibition by double dilution method; type: functional; outline: as §2
[4] = test system: Candida albicans; assay: Antifungal activity against itraconazole/fluconazole resistant Candida albicans ATCC 90819 assessed as fungal growth inhibition by double dilution method; type: functional; outline: as §2
[5] = test system: Candida albicans; assay: Antifungal activity against itraconazole/fluconazole susceptible Candida albicans ATCC MYA-2310 assessed as fungal growth inhibition by double dilution method; type: functional; outline: as §2
[6] = test system: Candida albicans; assay: Antifungal activity against itraconazole/fluconazole resistant Candida albicans ATCC MYA-1237 assessed as fungal growth inhibition by double dilution method; type: functional; outline: as §2
[7] = test system: Candida albicans; assay: Antifungal activity against itraconazole/fluconazole resistant Candida albicans ATCC MYA-1003 assessed as fungal growth inhibition by double dilution method; type: functional; outline: as §2
[8] = test system: Nakaseomyces glabratus; assay: Antifungal activity against Candida glabrata ATCC 2001 assessed as fungal growth inhibition by double dilution method; type: functional; outline: as §1
[9] = test system: Pichia kudriavzevii; assay: Antifungal activity against Pichia kudriavzevii ATCC 6258 assessed as fungal growth inhibition by double dilution method; type: functional; outline: as §1
[10] = test system: Nakaseomyces glabratus; assay: Antifungal activity against Candida glabrata ATCC 22019 assessed as fungal growth inhibition by double dilution method; type: functional; outline: as §1
[11] = test system: [Candida] auris; assay: Antifungal activity against Candida auris AR Bank # 0384 assessed as fungal growth inhibition by double dilution method; type: functional; details: Candidozyma auris; outline: as §1
[12] = test system: [Candida] auris; assay: Antifungal activity against Candida auris AR Bank # 0390 assessed as fungal growth inhibition by double dilution method; type: functional; details: Candidozyma auris; outline: as §1
[13] = test system: Cryptococcus neoformans; assay: Antifungal activity against Cryptococcus neoformans ATCC MYA-895 assessed as fungal growth inhibition by double dilution method; type: functional; outline: as §1
[14] = test system: Aspergillus terreus; assay: Antifungal activity against Aspergillus terreus ATCC MYA-3633 assessed as fungal growth inhibition by double dilution method; type: functional
[15] = test system: Aspergillus fumigatus; assay: Antifungal activity against Aspergillus fumigatus NRRL 163 assessed as fungal growth inhibition by double dilution method; type: functional
[16] = test system: Aspergillus flavus; assay: Antifungal activity against Aspergillus flavus ATCC MYA-3631 assessed as fungal growth inhibition by double dilution method; type: functional
[17] = test system: Aspergillus nidulans; assay: Antifungal activity against Aspergillus nidulans ATCC 38163 assessed as fungal growth inhibition by double dilution method; type: functional
[18] = test system: Aspergillus fumigatus; assay: Antifungal activity against Aspergillus fumigatus NRRL 5109 assessed as fungal growth inhibition by double dilution method; type: functional
[19] = test system: Aspergillus fumigatus; assay: Antifungal activity against Aspergillus fumigatus NRRL 6113 assessed as fungal growth inhibition by double dilution method; type: functional
[20] = test system: [Candida] auris; assay: Antifungal activity against Candida auris AR Bank # 381 assessed as fungal growth inhibition by double dilution method; type: functional; details: Candidozyma auris; outline: as §1
[21] = test system: [Candida] auris; assay: Antifungal activity against Candida auris AR Bank # 382 assessed as fungal growth inhibition by double dilution method; type: functional; details: Candidozyma auris; outline: as §1
[22] = test system: [Candida] auris; assay: Antifungal activity against Candida auris AR Bank # 383 assessed as fungal growth inhibition by double dilution method; type: functional; details: Candidozyma auris; outline: as §1
[23] = test system: [Candida] auris; assay: Antifungal activity against Candida auris AR Bank # 384 assessed as fungal growth inhibition by double dilution method; type: functional; details: Candidozyma auris; outline: as §1
[24] = test system: [Candida] auris; assay: Antifungal activity against Candida auris AR Bank # 385 assessed as fungal growth inhibition by double dilution method; type: functional; details: Candidozyma auris; outline: as §1
[25] = test system: [Candida] auris; assay: Antifungal activity against Candida auris AR Bank # 386 assessed as fungal growth inhibition by double dilution method; type: functional; details: Candidozyma auris; outline: as §1
[26] = test system: [Candida] auris; assay: Antifungal activity against Candida auris AR Bank # 387 assessed as fungal growth inhibition by double dilution method; type: functional; details: Candidozyma auris; outline: as §1
[27] = test system: [Candida] auris; assay: Antifungal activity against Candida auris AR Bank # 388 assessed as fungal growth inhibition by double dilution method; type: functional; details: Candidozyma auris; outline: as §1
[28] = test system: [Candida] auris; assay: Antifungal activity against Candida auris AR Bank # 389 assessed as fungal growth inhibition by double dilution method; type: functional; details: Candidozyma auris; outline: as §1
[29] = test system: [Candida] auris; assay: Antifungal activity against Candida auris AR Bank # 390 assessed as fungal growth inhibition by double dilution method; type: functional; details: Candidozyma auris; outline: as §1
[30] = test system: Candida duobushaemulonii; assay: Antifungal activity against Candida duobushaemulonii AR Bank # 391 assessed as fungal growth inhibition by double dilution method; type: functional; details: Candidozyma duobushaemuli; outline: as §1
[31] = test system: Candida duobushaemulonii; assay: Antifungal activity against Candida duobushaemulonii AR Bank # 392 assessed as fungal growth inhibition by double dilution method; type: functional; details: Candidozyma duobushaemuli; outline: as §1
[32] = test system: [Candida] haemuloni; assay: Antifungal activity against Candida haemulonii AR Bank # 393 assessed as fungal growth inhibition by double dilution method; type: functional; details: Candidozyma haemuli; outline: as §1
[33] = test system: Candida duobushaemulonii; assay: Antifungal activity against Candida duobushaemulonii AR Bank # 394 assessed as fungal growth inhibition by double dilution method; type: functional; details: Candidozyma duobushaemuli; outline: as §1
[34] = test system: [Candida] haemuloni; assay: Antifungal activity against Candida haemulonii AR Bank # 395 assessed as fungal growth inhibition by double dilution method; type: functional; details: Candidozyma haemuli; outline: as §1
[35] = test system: Kodamaea ohmeri; assay: Antifungal activity against Kodamaea ohmeri AR Bank # 396 assessed as fungal growth inhibition by double dilution method; type: functional; outline: as §1
[36] = test system: Pichia kudriavzevii; assay: Antifungal activity against Pichia kudriavzevii AR Bank # 397 assessed as fungal growth inhibition by double dilution method; type: functional; outline: as §1
[37] = test system: Clavispora lusitaniae; assay: Antifungal activity against Clavispora lusitaniae AR Bank # 398 assessed as fungal growth inhibition by double dilution method; type: functional; outline: as §1
[38] = test system: Saccharomyces cerevisiae; assay: Antifungal activity against Saccharomyces cerevisiae AR Bank # 399 assessed as fungal growth inhibition by double dilution method; type: functional; outline: as §1
[39] = test system: Saccharomyces cerevisiae; assay: Antifungal activity against Saccharomyces cerevisiae AR Bank # 400 assessed as fungal growth inhibition by double dilution method; type: functional; outline: as §1
[40] = test system: J774.A1; assay: Cytotoxicity against J774A.1 cells assessed as reduction in cell viability at 31.3 microg/ml; type: toxicity, cell-based; details: mouse, dose 31.3 µg/ml
Outline: (§3)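 Cells in DMEM with 10% FBS and 1% Pen/Strep, seeded at 10,000 cells/well and held overnight at 37 °C, 5% CO2. Compounds added at final 31.3-0.12 µg/mL (0.05% DMSO vehicle) for 24 h. Resazurin then added for 6 h; fluorescence read at ex 560/em 590. Triton X-100 1% as positive control; values normalized to vehicle. Run in quadruplicate.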

[41] = test system: HEK293; assay: Cytotoxicity against human HEK-293 cells assessed as reduction in cell viability at 31.3 microg/ml; type: toxicity, cell-based; details: dose 31.3 µg/ml; outline: as §3
[42] = test system: HepG2; assay: Cytotoxicity against human HepG2 cells assessed as reduction in cell viability upto 31.3 microg/ml; type: toxicity, cell-based; details: dose < 31.3 µg/ml; outline: as §3

## COc1ccc(NNC(=O)c2cnccn2)cc1
[1]
  MIC: 0.49 µg/mL (≈ 2.01 µM)
[2]
  MIC: 0.98 µg/mL (≈ 4.01 µM)
[3]
  MIC: 1.95 µg/mL (≈ 7.98 µM)
[4]
  MIC: 0.98 µg/mL (≈ 4.01 µM)
[5]
  MIC: 1.95 µg/mL (≈ 7.98 µM)
[6]
  MIC: 0.98 µg/mL (≈ 4.01 µM)
[7]
  MIC: 1.95 µg/mL (≈ 7.98 µM)
[8]
  MIC: 0.98 µg/mL (≈ 4.01 µM)
[9]
  MIC: 0.98 µg/mL (≈ 4.01 µM)
[10]
  MIC: 3.9 µg/mL (≈ 16 µM)
[11]
  MIC: 0.49 µg/mL (≈ 2.01 µM)
[12]
  MIC: 0.49 µg/mL (≈ 2.01 µM)
[13]
  MIC: 0.98 µg/mL (≈ 4.01 µM)
[14]
  MIC: > 31.3 µg/mL
[15]
  MIC: 31.3 µg/mL (≈ 128 µM)
[16]
  MIC: > 31.3 µg/mL
[17]
  MIC: 0.98 µg/mL (≈ 4.01 µM)
[18]
  MIC: 31.3 µg/mL (≈ 128 µM)
[19]
  MIC: 31.3 µg/mL (≈ 128 µM)
[20]
  MIC: 1.95 µg/mL (≈ 7.98 µM)
[21]
  MIC: 0.98 µg/mL (≈ 4.01 µM)
[22]
  MIC: 0.98 µg/mL (≈ 4.01 µM)
[23]
  MIC: 0.98 µg/mL (≈ 4.01 µM)
[24]
  MIC: 0.98 µg/mL (≈ 4.01 µM)
[25]
  MIC: 0.49 µg/mL (≈ 2.01 µM)
[26]
  MIC: 1.95 µg/mL (≈ 7.98 µM)
[27]
  MIC: 0.98 µg/mL (≈ 4.01 µM)
[28]
  MIC: 0.98 µg/mL (≈ 4.01 µM)
[29]
  MIC: 0.98 µg/mL (≈ 4.01 µM)
[30]
  MIC: 0.49 µg/mL (≈ 2.01 µM)
[31]
  MIC: 0.49 µg/mL (≈ 2.01 µM)
[32]
  MIC: 0.24 µg/mL (≈ 0.983 µM)
[33]
  MIC: 0.49 µg/mL (≈ 2.01 µM)
[34]
  MIC: 0.49 µg/mL (≈ 2.01 µM)
[35]
  MIC: 0.98 µg/mL (≈ 4.01 µM)
[36]
  MIC: 0.49 µg/mL (≈ 2.01 µM)
[37]
  MIC: 0.98 µg/mL (≈ 4.01 µM)
[38]
  MIC: 0.98 µg/mL (≈ 4.01 µM)
[39]
  MIC: 0.98 µg/mL (≈ 4.01 µM)
[40]
  Activity: Non-Toxic
[41]
  Activity: Non-Toxic
[42]
  Activity: Non-Toxic
